Laboratory results taken from PMC4788712 (Acta Pharmaceutica Sinica. B, 2015).
Where “and” joins values, the source holds several entries; their conditions need not be identical. Identical values can stand only once. Like-named read-outs stand apart in the source and are kept apart here.

What was measured:
[1] = type: in vivo, human; details: for AUC0-t / AUC0-∞ / MRT0-t / MRT0-∞ / t1/2: in hPBMCs, single oral dose 600 mg AZT, mean±SD, n=12; for MRT inf / MRT last / half-life: male, human, peripheral blood mononuclear cells (hPBMCs), po, 600 mg
[2] = Plasma pharmacokinetics after a single oral dose of AZT; type: in vivo, human; details: for Plasma concentration of the phosphorylated metabolites: after single oral dose 600 mg AZT
Outline: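 Open-label study in 12 healthy Chinese men (20–28 y) after an overnight fast of at least 12 h. Each took a single 600 mg oral dose of test compound with 240 mL water, with standardized meals at 4 and 10 h. Heparinized blood (20 mL) was drawn by antecubital catheter predose and at 0.5–10 h. Plasma was stored at –20 °C and assayed by validated LC–MS/MS (C18; 0.2% formic acid/methanol), LLOQ 0.1125 pg/μL.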

[3] = liver or heart mitochondria; cited from earlier work
[4] = Safety and tolerability in healthy subjects; type: in vivo, human
Outline: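 Open-label, single-dose study in 12 screened healthy Chinese men, negative for hepatitis and HIV. After an overnight fast of at least 12 h, each took 600 mg orally with 240 mL water, with standardized meals at 4 and 10 h. Safety was assessed in all completers under prolonged bed rest, extended stay in the clinical unit, and enhanced clinical monitoring and nursing.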

[5] = single oral dose 600 mg AZT, 12 subjects

Row | AUC0-t [1] | AUC0-∞ [1] | Plasma concentration of the phosphorylated metabolites [2] | MRT inf [1] | MRT last [1] | half-life [1] | SMILES | MRT0-t [1] | MRT0-∞ [1] | t1/2 [1] | other results
1 | 0.345±0.055 ng⋅h/10^6 cell | 0.615±0.161 ng⋅h/10^6 cell | not present in measurable levels |  |  |  | Cc1cn([C@H]2C[C@H](N=[N+]=[N-])[C@@H](COP(=O)(O)OP(=O)(O)O)O2)c(=O)[nH]c1=O [AZT-DP, AZT diphosphate] | 0.792 ± 12.028 h | 14.270 ± 6.350 h | 8.285 ± 2.840 h | 
2 | 0.223±0.043 ng⋅h/10^6 cell | 0.279±0.069 ng⋅h/10^6 cell | not present in measurable levels | 6.33 ± 1.14 h | 3.87 ± 0.235 h | 4.24 ± 0.977 h | Cc1cn([C@H]2C[C@H](N=[N+]=[N-])[C@@H](CO[P@](=O)(O)O[P@](=O)(O)OP(=O)(O)O)O2)c(=O)[nH]c1=O [AZT-TP, 5′-AZT triphosphate] |  |  |  | Detection of AZT-TP during incubation in mitochondria [3]: No AZT-TP was detected
3 | 0.371±0.193 ng⋅h/10^6 cell | 0.396±0.189 ng⋅h/10^6 cell |  | 14.9 ± 32.4 h | 4.94 ± 19.3 h | 2.49 ± 0.638 h | Cc1cn([C@H]2C[C@H](N=[N+]=[N-])[C@@H](CO)O2)c(=O)[nH]c1=O [AZT, 3'-azido-3'-deoxythymidine] |  |  |  | AUC0-t ([2]; male, human, po, 600 mg): 7050 ± 1280 ng·h/mL; AUC(0-inf) ([2]; male, human, po, 600 mg): 7170 ± 1270 ng·h/mL; Cmax ([2]; male, human, po, 600 mg): 3510 ± 363 ng/mL; MRT inf ([2]; male, human, po, 600 mg): 2.4 ± 0.216 h; MRT last ([2]; male, human, po, 600 mg): 2.2 ± 0.253 h; Vd/F ([2]; male, human, po, 600 mg): 264 ± 162 L; half-life ([2]; male, human, po, 600 mg): 2.02 ± 0.946 h; CL/F ([2]; single oral dose 600 mg AZT, mean±SD, n=12): 86.092 ± 14.962 L/h; Hypersensitivity to AZT ([4]; 12 subjects): None of the 12 subjects had hypersensitivity; Tolerability ([4]; single oral dose 600 mg AZT, 12 healthy Chinese male subjects): well tolerated; Reported ADR: headache [4, 5]: one report; Reported ADR: nausea [4, 5]: one report

Row | SMILES | AUC0-t [1] | AUC0-∞ [1] | Plasma concentration of the phosphorylated metabolites [2] | MRT inf [1] | MRT last [1] | half-life [1] | MRT0-t [1] | MRT0-∞ [1] | t1/2 [1] | other results
4 | Cc1cn([C@H]2C[C@H](N=[N+]=[N-])[C@@H](COP(=O)(O)O)O2)c(=O)[nH]c1=O [AZT-MP, AZT monophosphate] | 2.548 ng⋅h/10^6 cell and 2.548±0.656 ng⋅h/10^6 cell | 6.343±2.964 ng⋅h/10^6 cell | not present in measurable levels |  |  |  | 4.190 ± 0.347 h | 18.715 ± 12.856 h | 13.428 ± 9.611 h | 
